In assay [1] the test system is HCT-116. The experiment in a line: Chemosensitization activity in human HCT116 cells assessed as cisplatin-induced antiproliferative activity at 1.25 uM in presence of cisplatin after 24 hrs by MTT assay (reference value: 15.4%). The class given is functional.
In assay [2] the target is T1, RecQ-like DNA helicase BLM (Homo sapiens, UniProt P54132). In words: Inhibition of BLM in human HCT116 cells assessed as induction of HRR up-regulation at 1 uM after 24 hrs by GFP-based flow cytometry relative to untreated control. The class given is cell-based. In a few lines:
(§1)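 HCT116 cells (2×10^5) co-transfected with DR-GFP HRR reporter and I-SceI plasmid; 24 h later treated with 0–2 μM ligand (reference 0–50 μM); BLM siRNA knockdown where stated. GFP-positive cells counted by flow cytometry and normalised to untreated; triplicate, mean ± SD.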

The target in assay [3] is T1, RecQ-like DNA helicase BLM. In words: Inhibition of BLM in human HCT116 cells assessed as induction of HRR up-regulation after 24 hrs by GFP-based flow cytometry. The class given is cell-based. A digest of the protocol: as §1
In a further assay the test system is DNA. The experiment in a line: Binding affinity to DNA (unknown origin) up to 2 molar ratio by ITC. It is filed as nucleic-acid assay. A digest of the protocol:
(§2)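 ITC at 25 °C in 2 mM MgCl2, 10 mM KH2PO4, pH 7.5: ligand (0.6 mM, syringe) titrated in 10 μL injections, 300 s apart, into BLM642-1296 wild-type or point mutant, or DNA (0.04 mM, cell). His-tagged BLM from E. coli BL21(DE3), induced with […] at 16 °C for 24 h. Heats integrated, fitted to 1:1 model for KD.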

Assay [4] deals with T2, DNA repair protein RAD51 homolog 1 (Homo sapiens) (UniProt Q06609).
T2 sequence (whole entry): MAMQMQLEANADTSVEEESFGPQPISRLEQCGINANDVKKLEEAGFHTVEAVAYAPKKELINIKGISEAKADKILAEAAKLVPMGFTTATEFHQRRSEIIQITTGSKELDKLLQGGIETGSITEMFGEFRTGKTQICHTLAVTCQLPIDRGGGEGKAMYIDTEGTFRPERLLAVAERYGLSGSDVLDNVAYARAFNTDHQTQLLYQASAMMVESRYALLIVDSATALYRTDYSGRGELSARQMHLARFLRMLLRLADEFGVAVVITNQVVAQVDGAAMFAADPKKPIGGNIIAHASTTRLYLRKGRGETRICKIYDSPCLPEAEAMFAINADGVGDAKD
The experiment in a line: Induction of RAD51 (unknown origin) binding to ssDNA up to 1 uM […] by ELISA based DNA exchange activity assay. In a few lines:
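Biotinylated duplex forked DNA (50 nM final) immobilised on streptavidin plates. BLM (10–1000 nM) preincubated 1 h at 37 °C with ligand series, then added with 250 nM RAD51 for 1 h at 37 °C, ELISA format. Bound RAD51 read at 450 nm as RAD51–ssDNA filament level.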

Assay [5] deals with RecQ-like DNA helicase BLM (Homo sapiens), P54132 [M1111A]. The experiment in a line: Inhibition of His-tagged BLM M1111A mutant (unknown origin) binding to DNA assessed as effect on unbound DNA. A digest of the protocol:
(§3)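 Biotinylated forked DNA (50 nM) immobilised on streptavidin plates overnight at 4 °C. BLM or mutant (100 nM final) premixed with serially halved ligand in 3% BSA blocking buffer, ≤1% DMSO, 1 h on ice. Applied to the blocked plate for 1 h at 37 °C. Bound BLM detected with anti-BLM and HRP secondary, TMB, A450; Hill fit.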

For assay [6], the target named is T1, RecQ-like DNA helicase BLM. The experiment in a line: Inhibition of His-tagged BLM (unknown origin) expressed in Escherichia coli BL21 (DE3) assessed as reduction in BLM helicase unwinding activity at 50 uM using 5'-biotin labeled forked-DNA as substrate after 1 hr by PAGE analysis. In a few lines:
(§4)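 BLM642-1296 (His-tagged, E. coli BL21(DE3)) preincubated with ligand (1.0, 10, 50 μM; ≤1% DMSO) for 1 h at 4 °C. Reaction: 8 nM annealed 5′-biotin duplex forked DNA, 32 nM BLM, 2 mM ATP, 0.1% BSA, 1 h.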

Assay [7] concerns RecQ-like DNA helicase BLM (Homo sapiens), P54132 [H996A]. The experiment in a line: Inhibition of His-tagged BLM H996A mutant (unknown origin) binding to DNA assessed as effect on unbound DNA. A digest of the protocol: as §3
Sequence of RecQ-like DNA helicase BLM (Homo sapiens), P54132 [H996A] (P54132 whole entry H996A): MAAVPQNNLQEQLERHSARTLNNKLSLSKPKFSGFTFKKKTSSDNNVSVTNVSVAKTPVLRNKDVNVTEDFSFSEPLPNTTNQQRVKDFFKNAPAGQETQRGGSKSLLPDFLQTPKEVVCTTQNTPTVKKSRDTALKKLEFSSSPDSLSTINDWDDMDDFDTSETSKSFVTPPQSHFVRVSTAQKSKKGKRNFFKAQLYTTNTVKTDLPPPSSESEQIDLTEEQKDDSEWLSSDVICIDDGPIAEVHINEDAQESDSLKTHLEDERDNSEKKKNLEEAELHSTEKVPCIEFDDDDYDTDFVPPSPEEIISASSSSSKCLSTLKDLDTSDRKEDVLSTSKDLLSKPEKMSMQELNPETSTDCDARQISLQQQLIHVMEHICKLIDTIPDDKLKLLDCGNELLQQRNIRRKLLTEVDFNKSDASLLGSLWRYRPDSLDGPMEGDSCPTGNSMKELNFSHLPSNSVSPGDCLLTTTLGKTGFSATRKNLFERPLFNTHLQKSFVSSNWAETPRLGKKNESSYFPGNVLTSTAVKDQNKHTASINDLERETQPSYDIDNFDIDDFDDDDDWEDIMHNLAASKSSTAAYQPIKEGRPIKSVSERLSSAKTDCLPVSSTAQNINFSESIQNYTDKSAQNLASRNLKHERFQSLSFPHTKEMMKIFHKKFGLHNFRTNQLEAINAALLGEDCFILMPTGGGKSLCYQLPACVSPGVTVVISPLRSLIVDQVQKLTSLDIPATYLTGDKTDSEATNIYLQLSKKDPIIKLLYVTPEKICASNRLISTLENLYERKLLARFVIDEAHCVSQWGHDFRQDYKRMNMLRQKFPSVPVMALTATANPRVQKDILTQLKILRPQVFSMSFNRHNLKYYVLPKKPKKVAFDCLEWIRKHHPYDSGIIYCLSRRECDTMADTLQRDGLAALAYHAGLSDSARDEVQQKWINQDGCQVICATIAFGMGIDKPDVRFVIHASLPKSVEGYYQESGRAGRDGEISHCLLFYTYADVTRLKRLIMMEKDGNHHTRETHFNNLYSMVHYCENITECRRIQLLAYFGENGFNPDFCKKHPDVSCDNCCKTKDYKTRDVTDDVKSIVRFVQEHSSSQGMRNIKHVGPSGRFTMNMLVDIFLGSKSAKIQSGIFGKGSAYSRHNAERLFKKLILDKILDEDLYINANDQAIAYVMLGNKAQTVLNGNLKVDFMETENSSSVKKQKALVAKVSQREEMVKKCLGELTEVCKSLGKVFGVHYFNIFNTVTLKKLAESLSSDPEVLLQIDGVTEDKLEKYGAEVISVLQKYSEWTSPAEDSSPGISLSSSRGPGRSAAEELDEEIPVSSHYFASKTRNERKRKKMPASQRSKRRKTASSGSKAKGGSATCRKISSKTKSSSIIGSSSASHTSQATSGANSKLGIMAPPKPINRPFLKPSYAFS
For assay [8], the target named is T1, RecQ-like DNA helicase BLM. The experiment in a line: Inhibition of His-tagged BLM (unknown origin) expressed in Escherichia coli BL21 (DE3) assessed as reduction in BLM helicase unwinding activity at 10 uM using 5'-biotin labeled forked-DNA as substrate after 1 hr by PAGE analysis. In a few lines:
as §4

The test system of assay [9] is HCT-116. In words: Induction of apoptosis in human HCT116 cells assessed as increase in cleaved caspase 7 expression at 2 uM after 48 hrs by Western blot analysis. It is filed as functional, cell-based. In a few lines: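 HCT116 cells treated with ligand (DNA-damage proteins 24 h, apoptosis proteins 48 h), lysed in RIPA at 4 °C. 40 μg protein per lane resolved by SDS-PAGE, blotted to PVDF, probed with damage and apoptosis antibody panels; β-actin loading control; chemiluminescent detection.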

In assay [10] the target is T1, RecQ-like DNA helicase BLM. In words: Inhibition of BLM in human HCT116 cells assessed as increase in gamma-H2AX expression at half IC50 concentration after 24 hrs by Western blot analysis.
In assay [11] the test system is HCT-116. In words: Chemosensitization activity in human HCT116 cells assessed as RI-I-induced antiproliferative activity at 1.25 uM in presence of RI-I after 24 hrs by MTT assay. It is filed as functional, cell-based.
For assay [12], the system named is HCT-116. The experiment in a line: Antiproliferative activity against human HCT116 cells up to 2 uM incubated up to 15 days by MTT assay. The class given is functional, cell-based.
The subject of assay [13] is HCT-116. In words: Induction of apoptosis in human HCT116 cells assessed as up-regulation of ATM phosphorylation up to 2 uM after 24 hrs by Western blot analysis.
Assay [14] addresses T1, RecQ-like DNA helicase BLM. In words: Binding affinity to His-tagged BLM (642 to 1296 residues) (unknown origin) expressed in Escherichia coli BL21 (DE3) by ITC assay. A digest of the protocol: as §2
Assay [15] concerns HCT-116. In words: Induction of apoptosis in human HCT116 cells assessed as up-regulation of ATR phosphorylation up to 2 uM after 24 hrs by Western blot analysis.
Assay [16] deals with HCT-116. The experiment in a line: Antiproliferative activity against human HCT116 cells after 24 hrs in presence of siRNA by MTT assay. It is filed as functional, cell-based. Particulars: in the assay text read “after 48 hrs” for “after 24 hrs”. In a few lines:
(§5)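 HCT116 cells (5×10^3/well) grown 24 h, then exposed to 0–50 μM test agent; for knockdown, cells pre-treated with 50 nM BLM siRNA for 24 h first.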

Assay [17] concerns RecQ-like DNA helicase BLM (Homo sapiens), P54132 [E1143A]. The experiment in a line: Inhibition of His-tagged BLM E1143A mutant (unknown origin) binding to DNA assessed as effect on unbound DNA. In a few lines: as §3
Sequence of RecQ-like DNA helicase BLM (Homo sapiens), P54132 [E1143A] (P54132 whole entry E1143A): as the sequence (P54132 whole entry H996A) above, with A996H, E1143A counted along it
In assay [18] the test system is HCT-116. The experiment in a line: Antiproliferative activity against human HCT116 cells after 24 hrs by MTT assay. It is filed as functional, cell-based. Conditions: in the assay text read “48 hrs” for “24 hrs”. In a few lines: as §5
The target in assay [19] is T1, RecQ-like DNA helicase BLM. The experiment in a line: Inhibition of BLM in human HCT116 cells assessed as DNA damage by measuring gammaH2AX up to 2 uM after 48 hrs by […]. It is filed as cell-based.

The values below come from ChEMBL document CHEMBL4316604, “Discovery of Isaindigotone Derivatives as Novel Bloom's Syndrome Protein (BLM) Helicase Inhibitors That Disrupt the BLM/DNA Interactions and Regulate the Homologous Recombination Repair” (J Med Chem, 2019).

Molecules are shown by their SMILES. The source made the active and inactive calls. No cut-off for these calls is given here.

T1 sequence (P54132 whole entry): as the sequence (P54132 whole entry H996A) above, with A996H counted along it
Sequence of RecQ-like DNA helicase BLM (Homo sapiens), P54132 [M1111A] (P54132 whole entry M1111A): as the sequence (P54132 whole entry H996A) above, with A996H, M1111A counted along it

Turning to `CCN(CC)CCCNc1cc2nc3n(c(=O)c2cc1F)CC/C3=C\c1ccc(C(C)C)cc1`, the Activity in the assay with HCT-116 [1] was 71.2%; in the assay with HCT-116 [18], “Dose-dependent effect”. For the same compound, in assay [2], the fold change (FC) was less than 3. Further, in [3], the inhibition result is “Dose-dependent effect”. Also, the outcome (with DNA; in assay [4]; in the assay with HCT-116 [16]) was inactive. The inhibition result in assay [5], in assay [7] and in assay [17] was “inactive” throughout. Also, the inhibition result in [6], in assay [8], in assay [10] and in assay [19] was “Active” in each case. Besides, the result in the assay with HCT-116 [9], with HCT-116 [11], with HCT-116 [12], in the assay with HCT-116 [13] and in the assay with HCT-116 [15] was Active. The compound also showed a Kd in [14] of 1800 nM.
